Reference: ChEMBL document CHEMBL3351569, “Synthesis and antiproliferative activity of some new thieno[2,3-d]pyrimidin-4(3H)-ones containing 1,2,4-triazole and 1,3,4-thiadiazole moiety” (Eur J Med Chem, 2014)

Tests used:
[1] = tested on: HeLa; test: Cytotoxicity against human HeLa cells assessed as reduction in cell viability after 24 hrs by MTS assay; assay type: functional, cell-based
Procedure, shortened: (§1)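 Compounds were dissolved in DMSO at 4 mg/ml (stock) and diluted 1:10, 1:100, 1:1000 and 1:10 000. Cells were incubated 24 h with compound, with untreated cells in unmodified medium as the control. MTS reagent was then added for 2 h at 37°C under 5% CO2/95% air, and absorbance was read at 490 nm. Viability is expressed as % of untreated control (100%) at each concentration, and IC50/EC50 were calculated from it.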

[2] = tested on: HepG2; test: Cytotoxicity against human HepG2 cells assessed as reduction in cell viability after 24 hrs by MTS assay; assay type: functional, cell-based; details: HepG2, 24 h; procedure, shortened: as §1
[3] = tested on: HT-29; test: Antiproliferative activity against human HT-29 cells by CellTiter-96 non-radioactive assay; assay type: functional, cell-based; procedure, shortened: as §1
[4] = tested on: MDA-MB-231; test: Antiproliferative activity against human MDA-MB-231 cells by CellTiter-96 non-radioactive assay; assay type: functional, cell-based; procedure, shortened: as §1
[5] = Antiproliferative activity against human LEP-3 cells by CellTiter-96 non-radioactive assay; assay type: cell-based; procedure, shortened: as §1
[6] = tested on: HeLa; test: Antiproliferative activity against human HeLa cells by CellTiter-96 non-radioactive assay; assay type: functional, cell-based; procedure, shortened: as §1
[7] = tested on: HT-29; test: Cytotoxicity against human HT-29 cells assessed as reduction in cell viability after 24 hrs by MTS assay; assay type: functional, cell-based; details: HT-29, 24 h; procedure, shortened: as §1
[8] = tested on: MDA-MB-231; test: Cytotoxicity against human MDA-MB-231 cells assessed as reduction in cell viability after 24 hrs by MTS assay; assay type: functional, cell-based; details: MDA-MB-231, 24 h; procedure, shortened: as §1
[9] = Cytotoxicity against human LEP-3 cells assessed as reduction in cell viability after 24 hrs by MTS assay; assay type: cell-based; details: LEP-3, 24 h; procedure, shortened: as §1
[10] = tested on: HepG2; test: Antiproliferative activity against human HepG2 cells by CellTiter-96 non-radioactive assay; assay type: functional, cell-based; procedure, shortened: as §1

Compound: O=c1[nH]c(Cc2nnc(S)n2-c2ccccc2)nc2sc3c(c12)CCCC3
- IC50 [1]: 0.00095 µM
- IC50 [2]: 1800 µM
- EC50 [3]: 1.8 µM
- EC50 [4]: 1.2 µM
- EC50 [5]: 0.46 µM

Compound: Cc1c(C(=O)O)sc2nc(Cc3nnc(S)n3-c3ccccc3)[nH]c(=O)c12
- IC50 [2]: 0.29 µM
- EC50 [3]: 0.86 µM
- EC50 [4]: 0.3 µM
- EC50 [6]: 0.12 µM
- EC50 [5]: 1.21 µM

Compound: CCNc1nnc(Cc2nc3sc4c(c3c(=O)[nH]2)CCCC4)s1
- IC50 [7]: 0.097 µM
- IC50 [8]: 1.26 µM
- IC50 [1]: 3.8 µM
- IC50 [2]: 0.21 µM
- IC50 [9]: 0.44 µM

Compound: CCNc1nnc(Cc2nc3sc(C(=O)OCC)c(C)c3c(=O)[nH]2)s1
- IC50 [8]: 0.0012 µM
- IC50 [1]: 3.31 µM
- EC50 [3]: 0.42 µM
- EC50 [10]: 1.26 µM
- EC50 [5]: 0.31 µM

Compound: O=c1[nH]c(Cc2nnc(Nc3ccccc3)s2)nc2sc3c(c12)CCCC3
- IC50 [7]: 0.13 µM
- IC50 [8]: 0.0374 µM
- IC50 [1]: 1.85 µM
- IC50 [2]: 1.23 µM
- IC50 [9]: 3.17 µM

Compound: CCOC(=O)c1sc2nc(Cc3nnc(Nc4ccccc4)s3)[nH]c(=O)c2c1C
- IC50 [1]: 2.3 µM
- IC50 [2]: 0.88 µM
- EC50 [3]: 1.5 µM
- EC50 [4]: 0.0018 µM
- EC50 [5]: 0.26 µM

Compound: NNC(=O)Cc1nc2sc3c(c2c(=O)[nH]1)CCCC3
- EC50 [3]: 2.12 µM
- EC50 [4]: 1.54 µM
- EC50 [6]: 2.52 µM
- EC50 [10]: 2.18 µM
- EC50 [5]: 2.21 µM

Compound: CCNC(=S)NNC(=O)Cc1nc2sc3c(c2c(=O)[nH]1)CCCC3
- EC50 [3]: 0.04 µM
- EC50 [4]: 1.8 µM
- EC50 [6]: 0.032 µM
- EC50 [10]: 1.02 µM
- EC50 [5]: 0.12 µM

Compound: CCNC(=S)NNC(=O)Cc1nc2sc(C(=O)OCC)c(C)c2c(=O)[nH]1
- IC50 [8]: 0.0391 µM
- IC50 [1]: 1.7 µM
- EC50 [3]: 0.089 µM
- EC50 [10]: 0.19 µM
- EC50 [5]: 0.025 µM

Compound: CCOC(=O)c1sc2nc(CC(=O)NNC(=S)Nc3ccccc3)[nH]c(=O)c2c1C
- IC50 [7]: 0.00156 µM
- IC50 [8]: 1.21 µM
- IC50 [1]: 9.3 µM
- IC50 [2]: 1.47 µM
- IC50 [9]: 1500 µM

Compound: CCn1c(S)nnc1Cc1nc2sc3c(c2c(=O)[nH]1)CCCC3
- IC50 [1]: 1.69 µM
- EC50 [3]: 2.43 µM
- EC50 [4]: 0.13 µM
- EC50 [10]: 2.08 µM
- EC50 [5]: 1.14 µM

Compound: CCn1c(S)nnc1Cc1nc2sc(C(=O)O)c(C)c2c(=O)[nH]1
- EC50 [3]: 0.91 µM
- EC50 [4]: 1.16 µM
- EC50 [6]: 2.34 µM
- EC50 [10]: 1.4 µM
- EC50 [5]: 1.4 µM
